From article PMC4607043 (International journal of biological macromolecules, 2015)

Assays:
ATP synthase = settings: cited from earlier work
βD380R/βD386R [1] = experiment: Growth on succinate plates; format: cell-based, E. coli; settings: 3 days, estimated by eye, means of four to six experiments
Method in brief: (§1)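 E. coli DK8 carrying plasmid-borne ATP synthase genes (wild-type pBWU13.4; mutants made by site-directed mutagenesis and sequence-verified) were grown on plates with succinate as the non-fermentable carbon source, with or without test peptide. Growth was scored by eye after 3 days on a scale from ++++ (normal/heavy) to − (none). Values are means of four to six experiments.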

[2] = test system: membrane bound F1Fo ATP synthase mutant βD386R; experiment: Inhibition of ATPase activity, βD386R; format: biochemical, Escherichia coli; settings: at maximal inhibition, preincubated 60 min at room temperature, pH 8.0
Method in brief: (§2)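 Wild-type or mutant membrane-bound F1Fo was prepared by French press, washed, and taken up in 50 mM TrisSO4 pH 8.0, 2.5 mM MgSO4. It was preincubated with a range of test peptide concentrations for 60 min at room temperature, then assayed with 10 mM NaATP, 4 mM MgCl2, 50 mM TrisSO4 pH 8.5 for 5–10 min using 20–30 µg protein. Reactions were stopped with SDS (3.3% final) and Pi read at OD700 (Taussky–Shorr). Activity is relative to wild type without peptide, from duplicate tubes and two or more membrane preparations.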

[3] = test system: membrane bound F1Fo ATP synthase double mutants βD380A/βD386A, βD380Q/βD386Q, or βD380R/βD386R; experiment: Inhibition of ATPase activity, double mutants as a group; format: biochemical, Escherichia coli
Method in brief: as §2

βD380Q/βD386Q [4] = experiment: Growth on succinate plates; format: cell-based, E. coli; settings: 3 days, estimated by eye, means of four to six experiments
Method in brief: as §1

βD380A [5] = experiment: Growth on succinate plates; format: cell-based, E. coli; settings: 3 days, estimated by eye, means of four to six experiments
Method in brief: as §1

βD380A/βD386A [6] = experiment: Growth yield in limiting glucose; format: cell-based, E. coli; settings: 3–5 mM glucose, wild type in absence of peptides = 100%, means of four to six experiments
Method in brief: (§3)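 Measures oxidative plus substrate-level phosphorylation as growth on limiting glucose (3–5 mM). The host is E. coli DK8 carrying plasmid pBWU13.4, which encodes all ATP synthase genes, or site-directed βD380/βD386 mutants built on a βY331W background; mutations were confirmed by sequencing. Cultures were grown with or without each of two C-amidated test peptides (>95% HPLC purity, dissolved in deionized water). pUC118/DK8 served as the null strain.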

βD380R [7] = experiment: Growth on succinate plates; format: cell-based, E. coli; settings: 3 days, estimated by eye, means of four to six experiments
Method in brief: as §1

mutant E. coli cells = experiment: Growth in presence of peptides, mutants; format: cell-based; settings: succinate plates and limiting glucose
Wild-type (pBWU13.4/DK8) [8] = experiment: Growth on succinate plates; format: cell-based, E. coli; settings: 3 days, estimated by eye, means of four to six experiments
Method in brief: as §1

βD380Q [9] = experiment: Growth on succinate plates; format: cell-based, E. coli; settings: 3 days, estimated by eye, means of four to six experiments
Method in brief: as §1

βD380A [10] = experiment: Growth yield in limiting glucose; format: cell-based, E. coli; settings: 3–5 mM glucose, wild type in absence of peptides = 100%, means of four to six experiments
Method in brief: as §3

βD386Q [11] = experiment: Growth yield in limiting glucose; format: cell-based, E. coli; settings: 3–5 mM glucose, wild type in absence of peptides = 100%, means of four to six experiments
Method in brief: as §3

βD380Q [12] = experiment: Growth yield in limiting glucose; format: cell-based, E. coli; settings: 3–5 mM glucose, wild type in absence of peptides = 100%, means of four to six experiments
Method in brief: as §3

[13] = test system: membrane bound F1Fo ATP synthase mutant βD380R; experiment: Inhibition of ATPase activity, βD380R; format: biochemical, Escherichia coli; settings: at maximal inhibition, preincubated 60 min at room temperature, pH 8.0
Method in brief: as §2

βD386Q [14] = experiment: Growth on succinate plates; format: cell-based, E. coli; settings: 3 days, estimated by eye, means of four to six experiments
Method in brief: as §1

Wild-type (pBWU13.4/DK8) [15] = experiment: Growth yield in limiting glucose; format: cell-based, E. coli; settings: 3–5 mM glucose, wild type in absence of peptides = 100%, means of four to six experiments
Method in brief: as §3

wild type E. coli cells = experiment: Growth in presence of peptides, wild-type; format: cell-based; settings: succinate plates and limiting glucose
Method in brief: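 Wild-type DK8/pBWU13.4 was grown with test peptide on succinate plates, scored by eye after 3 days, and in limiting glucose (3–5 mM). Glucose growth yield is expressed relative to wild type without peptide, set as 100%. Values are means of four to six experiments.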

βD386R [16] = experiment: Growth on succinate plates; format: cell-based, E. coli; settings: 3 days, estimated by eye, means of four to six experiments
Method in brief: as §1

[17] = test system: membrane bound F1Fo ATP synthase mutants βD380A/Q/R or βD386A/Q/R; experiment: Inhibition of ATPase activity, single mutants as a group; format: biochemical, Escherichia coli; settings: for inhibition of ATPase, single mutants (in words): single mutations with replacement of Asp to Ala, Gln, or Arg
Method in brief: as §2

βD380R/βD386R [18] = experiment: Growth yield in limiting glucose; format: cell-based, E. coli; settings: 3–5 mM glucose, wild type in absence of peptides = 100%, means of four to six experiments
Method in brief: as §3

βD386A [19] = experiment: Growth on succinate plates; format: cell-based, E. coli; settings: 3 days, estimated by eye, means of four to six experiments
Method in brief: as §1

βY331W [20] = experiment: Growth on succinate plates; format: cell-based, E. coli; settings: 3 days, estimated by eye, means of four to six experiments
Method in brief: as §1

βD380Q/βD386Q [21] = experiment: Growth yield in limiting glucose; format: cell-based, E. coli; settings: 3–5 mM glucose, wild type in absence of peptides = 100%, means of four to six experiments
Method in brief: as §3

βY331W [22] = experiment: Growth yield in limiting glucose; format: cell-based, E. coli; settings: 3–5 mM glucose, wild type in absence of peptides = 100%, means of four to six experiments
Method in brief: as §3

βD386A [23] = experiment: Growth yield in limiting glucose; format: cell-based, E. coli; settings: 3–5 mM glucose, wild type in absence of peptides = 100%, means of four to six experiments
Method in brief: as §3

Null (pUC118/DK8) = experiment: Growth yield in limiting glucose; format: cell-based, E. coli; settings: 3–5 mM glucose, wild type in absence of peptides = 100%, means of four to six experiments
βD386R [24] = experiment: Growth yield in limiting glucose; format: cell-based, E. coli; settings: 3–5 mM glucose, wild type in absence of peptides = 100%, means of four to six experiments
Method in brief: as §3

βD380A/βD386A [25] = experiment: Growth on succinate plates; format: cell-based, E. coli; settings: 3 days, estimated by eye, means of four to six experiments
Method in brief: as §1

βD380R [26] = experiment: Growth yield in limiting glucose; format: cell-based, E. coli; settings: 3–5 mM glucose, wild type in absence of peptides = 100%, means of four to six experiments
Method in brief: as §3

O=[N+]([O-])c1ccc(Cl)c2nonc12 [NBD-Cl]
maximal inhibition of mutant or wild-type ATP synthase (in words) (ATP synthase): partially or incompletely inhibited

[N-]=[N+]=[N-].[Na+] [NaN3]
maximal inhibition of mutant or wild-type ATP synthase (in words) (ATP synthase): partially or incompletely inhibited

[Cl][Sc]([Cl])[Cl] [ScCl3]
maximal inhibition of mutant or wild-type ATP synthase (in words) (ATP synthase): partially or incompletely inhibited

melittin
ATPase inhibitory activity (in words) (ATP synthase): strongly inhibited

[Cl][Al]([Cl])[Cl] [AlCl3]
maximal inhibition of mutant or wild-type ATP synthase (in words) (ATP synthase): partially or incompletely inhibited

melittin-amide
Growth on succinate plates (βD380R/βD386R [1]): ++/++ | prevention of inhibition (residual activity) [2]: 80% | inhibition of ATPase, double mutants (in words) [3]: very little or no inhibition | Growth on succinate plates (βD380Q/βD386Q [4]): +++/+++ | Growth on succinate plates (βD380A [5]): +++/+++ | Growth yield in limiting glucose (βD380A/βD386A [6]): 75% | Growth on succinate plates (βD380R [7]): +++/+++ | growth of mutant cells in presence of peptide (in words) (mutant E. coli cells): not much affected | Growth on succinate plates (Wild-type (pBWU13.4/DK8) [8]): ±/± | Growth on succinate plates (βD380Q [9]): +++/+++ | Growth yield in limiting glucose (βD380A [10]): 89% | Growth yield in limiting glucose (βD386Q [11]): 74% | Growth yield in limiting glucose (βD380Q [12]): 90% | residual ATPase activity [13]: 80% | Growth on succinate plates (βD386Q [14]): +++/+++ | Growth yield in limiting glucose (Wild-type (pBWU13.4/DK8) [15]): 20% | growth of wild-type cells in presence of peptide (in words) (wild type E. coli cells): abrogated growth | Growth on succinate plates (βD386R [16]): +++/+++ | refractoriness of mutants to peptide induced inhibition (in words) ([17]; all of the mutations used in this study (single and double)): refractory | inhibition of ATPase, single mutants (in words) [17]: decreased inhibition | inhibition of ATPase, single mutants (in words) ([17]; listed as c-terminal amide bound melittin): only partial inhibition | Growth yield in limiting glucose (βD380R/βD386R [18]): 66% | Growth on succinate plates (βD386A [19]): +++/+++ | Growth on succinate plates (βY331W [20]): ±/± | Growth yield in limiting glucose (βD380Q/βD386Q [21]): 72% | Growth yield in limiting glucose (βY331W [22]): 22% | Growth yield in limiting glucose (βD386A [23]): 79% | Growth yield in limiting glucose (Null (pUC118/DK8)): 43% | Growth yield in limiting glucose (βD386R [24]): 70% | Growth on succinate plates (βD380A/βD386A [25]): +++/+++ | Growth yield in limiting glucose (βD380R [26]): 82%
